Laboratory results: ChEMBL document CHEMBL1156185, “A class of 3S-2-aminoacyltetrahydro-beta-carboline-3-carboxylic acids: their facile synthesis, inhibition for platelet activation, and high in vivo anti-thrombotic potency” (J Med Chem, 2010)
Where a name gives a salt, the structure may show the parent alone.

What was measured:
[1] = test system: Rattus norvegicus; experiment: Antithrombotic activity in Wistar rat arterioveinos cannula model assessed as reduction of thrombus weight at 100 nmol/kg, po; format: functional
Procedure, shortened: (§1)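 Male Wistar rats received agent in NS, or NS alone, orally. Blood then passed from the right carotid artery to the left jugular vein through a thread-containing polyethylene cannula for 15 min. Wet thrombus weight was reported as mean ± SD, n = 12.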

[2] = Antiplatelet aggregation activity against platelet-activating factor-induced pig platelet aggregation after 5 mins by aggregometer; format: functional, cell-based; conditions: Sus scrofa
Procedure, shortened: (§2)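 Pig blood from six pigs was spun at 1000 rpm for 10 min to give PRP, then at 1500g for 10 min to give PPP. PRP was adjusted to 2 × 10⁸ platelets/mL with autologous PPP. Test agent or NS was added at final 100 µM–1 nM. Agonists were at final concentrations of ADP 10 µM, AA 350 µM, PAF 0.1 µM and thrombin 0.1 U/mL. Light-transmission peak was read at 37 °C over 5 min, in sextuplicate. IC50 was taken from the concentration–inhibition curve.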

[3] = Antiplatelet aggregation activity against ADP-induced pig platelet aggregation after 5 mins by aggregometer; format: functional, cell-based; conditions: Sus scrofa; procedure, shortened: as §2
[4] = test system: Rattus norvegicus; experiment: Antithrombotic activity in Wistar rat arterioveinos cannula model assessed as reduction of thrombus weight at 10 nmol/kg, iv; format: functional
Procedure, shortened: (§3)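 Male Wistar rats, 250–300 g. Agents were dissolved in NS and kept on ice. Heparin sodium was injected into a thread-containing polyethylene cannula, then NS or agent was injected intravenously. The cannula joined the right carotid artery to the left jugular vein, and blood flowed through it for 15 min. Wet thrombus weight on the thread was recorded as mean ± SD, n = 12.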

[5] = test system: Platelet; experiment: Ratio of TCCA IC50 to compound IC50 for ADP-induced pig platelet aggregation; format: functional, Sus scrofa
Procedure, shortened: (§4)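 Fold ratios of IC50 values. Each IC50 came from pig PRP (2 × 10⁸ platelets/mL) light-transmission aggregometry at 37 °C for 5 min, in sextuplicate, with final ADP 10 µM, AA 350 µM, PAF 0.1 µM or thrombin 0.1 U/mL.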

[6] = test system: Rattus norvegicus; experiment: Antithrombotic activity in Wistar rat arterioveinos cannula model assessed as reduction of thrombus weight at 1 nmol/kg, iv; format: functional; procedure, shortened: as §3
[7] = test system: Platelet; experiment: Ratio of IC50 for platelet-activating factor-induced pig platelet aggregation to IC50 for ADP-induced pig platelet aggregation; format: functional, Sus scrofa; procedure, shortened: as §4
[8] = test system: Rattus norvegicus; experiment: Antithrombotic activity in Wistar rat arterioveinos cannula model assessed as reduction of thrombus weight at 100 nmol/kg, iv; format: functional; procedure, shortened: as §3
[9] = test system: Platelet; experiment: Ratio of IC50 for arachidonic acid-induced pig platelet aggregation to IC50 for ADP-induced pig platelet aggregation; format: functional, Sus scrofa; procedure, shortened: as §4
[10] = Antiplatelet aggregation activity against thrombin-induced pig platelet aggregation after 5 mins by aggregometer; format: functional, cell-based; conditions: Sus scrofa; procedure, shortened: as §2
[11] = test system: Platelet; experiment: Ratio of IC50 for thrombin-induced pig platelet aggregation to IC50 for ADP-induced pig platelet aggregation; format: functional, Sus scrofa; procedure, shortened: as §4
[12] = Antiplatelet aggregation activity against arachidonic acid-induced pig platelet aggregation after 5 mins by aggregometer; format: functional, cell-based; conditions: Sus scrofa; procedure, shortened: as §2
[13] = Antiplatelet aggregation activity against collagen-induced platelet; format: functional, cell-based
[14] = test system: Rattus norvegicus; experiment: Antithrombotic activity in Wistar rat arterioveinos cannula model assessed as reduction of thrombus weight at 1 umol/kg, iv; format: functional; procedure, shortened: as §3
[15] = test system: Rattus norvegicus; experiment: Antithrombotic activity in Wistar rat arterioveinos cannula model assessed as reduction of thrombus weight at 167 umol/kg, iv; format: functional; procedure, shortened: as §3
[16] = test system: Rattus norvegicus; experiment: Antithrombotic activity in Wistar rat arterioveinos cannula model assessed as reduction of thrombus weight at 167 umol/kg, po; format: functional; procedure, shortened: as §1
[17] = test system: Rattus norvegicus; experiment: Antithrombotic activity in Wistar rat arterioveinos cannula model assessed as reduction of thrombus weight at 5 umol/kg, iv; format: functional; procedure, shortened: as §3

| Structure (SMILES) | Activity [1] [mg] | IC50 [2] [nM] | IC50 [3] [nM] | Activity [4] [mg] | Ratio IC50 [5] | Activity [6] [mg] | Ratio IC50 [7] | Thrombus weight [8] [mg] | Ratio IC50 [9] | IC50 [10] [nM] | Ratio IC50 [11] | IC50 [12] [nM] | IC50 [13] [nM] | Activity [14] [mg] | Activity [15] [mg] | Activity [16] [mg] | Activity [17] [mg] |
| --- | --- | --- | --- | --- | --- | --- | --- | --- | --- | --- | --- | --- | --- | --- | --- | --- | --- |
| CC[C@H](C)[C@H](N)C(=O)N1Cc2[nH]c3ccccc3c2C[C@H]1C(=O)O | 13.88 | 12.6 | 6.56 | 18.12 | 107 | 25.43 | 1.9 | 13.74 | 3.6 | 27 | 4.1 | 23.9 | – | – | – | – | – |
| Cc1nccc2c1[nH]c1ccccc12 [HARMAN] | – | – | – | – | – | – | – | – | – | – | – | – | > 130000 | – | – | – | – |
| CC1=NCCc2c1[nH]c1cc(O)ccc21 [HARMALOL] | – | – | – | – | – | – | – | – | – | – | – | – | > 130000 | – | – | – | – |
| CC(C)C[C@H](N)C(=O)N1Cc2[nH]c3ccccc3c2C[C@H]1C(=O)O | – | 16.9 | 8.7 | – | 81 | – | 1.9 | 25.26 | 3.1 | 34.1 | 3.9 | 26.8 | – | 10.55 | – | – | – |
| c1ccc2c(c1)[nH]c1cnccc12 [NORHARMANE] | – | – | – | – | – | – | – | – | – | – | – | – | > 130000 | – | – | – | – |
| N[C@@H](Cc1c[nH]c2ccccc12)C(=O)N1Cc2[nH]c3ccccc3c2C[C@H]1C(=O)O | – | 16.8 | 10.4 | – | 67 | – | 1.6 | 18.43 | 2.7 | 29.6 | 2.8 | 27.9 | – | – | – | – | – |
| N[C@@H](CC(=O)O)C(=O)N1Cc2[nH]c3ccccc3c2C[C@H]1C(=O)O | – | 13.1 | 6.62 | – | 106 | – | 2 | 14.4 | 3.6 | 26.6 | 4 | 24 | – | – | – | – | – |
| Cc1nccc2c1[nH]c1cc(O)ccc12 [HARMOL HYDROCHLORIDE] | – | – | – | – | – | – | – | – | – | – | – | – | > 130000 | – | – | – | – |
| N[C@@H](Cc1ccc(O)cc1)C(=O)N1Cc2[nH]c3ccccc3c2C[C@H]1C(=O)O | – | 15.1 | 7.76 | – | 90 | – | 1.9 | 15.49 | 3.2 | 28.4 | 3.7 | 25.2 | – | – | – | – | – |
| N[C@@H](Cc1cnc[nH]1)C(=O)N1Cc2[nH]c3ccccc3c2C[C@H]1C(=O)O | – | 15.5 | 7.31 | – | 96 | – | 2.1 | 15.89 | 3.4 | 29 | 4 | 24.9 | – | – | – | – | – |
| N[C@@H](Cc1ccccc1)C(=O)N1Cc2[nH]c3ccccc3c2C[C@H]1C(=O)O | – | 19 | 9.8 | – | 72 | – | 1.9 | 17.25 | 2.9 | 30.2 | 3.1 | 28.6 | – | – | – | – | – |
| COc1ccc2c(c1)[nH]c1c(C)nccc12 [HARMINE] | – | – | – | – | – | – | – | – | – | – | – | – | > 130000 | – | – | – | – |
| N[C@@H](CCC(=O)O)C(=O)N1Cc2[nH]c3ccccc3c2C[C@H]1C(=O)O | – | 14.8 | 10.2 | – | 68 | – | 1.4 | 16.6 | 2.9 | 30.9 | 3 | 29.6 | – | – | – | – | – |
| N[C@@H](CS)C(=O)N1Cc2[nH]c3ccccc3c2C[C@H]1C(=O)O | – | 14.7 | 7.1 | – | 99 | – | 2.1 | 15.25 | 3.4 | 27.6 | 3.9 | 24.4 | – | – | – | – | – |
| C[C@H](N)C(=O)N1Cc2[nH]c3ccccc3c2C[C@H]1C(=O)O | – | 13.6 | 6.71 | – | 104 | – | 2 | 14.61 | 3.7 | 27.4 | 4.1 | 24.6 | – | – | – | – | – |
| C[C@@H](O)[C@H](N)C(=O)N1Cc2[nH]c3ccccc3c2C[C@H]1C(=O)O | – | 14.8 | 7.81 | – | 90 | – | 1.9 | 15.72 | 3.1 | 27.8 | 3.6 | 24.6 | – | – | – | – | – |
| NCC(=O)N1Cc2[nH]c3ccccc3c2C[C@H]1C(=O)O | – | 16.8 | 8.56 | – | 82 | – | 2 | 19.29 | 3.1 | 31.9 | 3.7 | 26.5 | – | – | – | – | – |
| CC(=O)Oc1ccccc1C(=O)O [ASPIRIN] | – | – | – | – | – | – | – | – | – | – | – | – | – | – | 15.21 | 17.9 | – |
| COc1ccc2c3c([nH]c2c1)C(C)=NCC3 [HARMALINE] | – | – | – | – | – | – | – | – | – | – | – | – | > 130000 | – | – | – | – |
| N[C@@H](CO)C(=O)N1Cc2[nH]c3ccccc3c2C[C@H]1C(=O)O | – | 16.1 | 8.66 | – | 81 | – | 1.9 | 16.25 | 3 | 30.8 | 3.6 | 26.2 | – | – | – | – | – |
| N=C(N)NCCC[C@H](N)C(=O)N1Cc2[nH]c3ccccc3c2C[C@H]1C(=O)O | – | 18.2 | 9.47 | – | 74 | – | 1.9 | 16.68 | 2.9 | 29.7 | 3.1 | 27.5 | – | – | – | – | – |
| NC(=O)C[C@H](N)C(=O)N1Cc2[nH]c3ccccc3c2C[C@H]1C(=O)O | – | 16.2 | 9.19 | – | 76 | – | 1.8 | 16.34 | 3.2 | 30 | 3.3 | 28.9 | – | – | – | – | – |
| CSCC[C@H](N)C(=O)N1Cc2[nH]c3ccccc3c2C[C@H]1C(=O)O | 13.49 | 12.4 | 6.5 | 17.67 | 108 | 22.59 | 1.9 | 13 | 3.6 | 25.3 | 3.9 | 23.5 | – | – | – | – | – |
| NCCCC[C@H](N)C(=O)N1Cc2[nH]c3ccccc3c2C[C@H]1C(=O)O | – | 17 | 11.1 | – | 63 | – | 1.5 | 16.54 | 2.7 | 33.4 | 3 | 30.1 | – | – | – | – | – |
| O=C(O)[C@@H]1Cc2c([nH]c3ccccc23)CN1 [CYCLOMETHYLTRYPTOPHAN] | – | 752 | 701 | – | – | – | – | – | – | 982 | – | 866 | – | – | – | – | 18.79 |
| CC(C)[C@H](N)C(=O)N1Cc2[nH]c3ccccc3c2C[C@H]1C(=O)O | – | 17.7 | 7.8 | – | 90 | – | 2.3 | 18.56 | 3.5 | 32.5 | 4.2 | 27.3 | – | – | – | – | – |
| NC(=O)CC[C@H](N)C(=O)N1Cc2[nH]c3ccccc3c2C[C@H]1C(=O)O | – | 17.2 | 7.7 | – | 91 | – | 2.2 | 17.3 | 3.7 | 30.1 | 3.9 | 28.2 | – | – | – | – | – |
